Data set [1] relates to Mus musculus. Nature of the data set: Toxicity in mouse L1210 cells allografted CDF1 mouse assessed as change in body weight between day 1 and day 5 at 10 mg/kg, ip dosed on days 1 and 5. It is filed as organism-based. The arrangement: dose 10 mg/kg, route intraperitoneal. As to conditions: in vivo. The gist of the method: (§1)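 Female CDF1 mice, 11-12 weeks old, were given 0.1 mL L1210 suspension ip (1.43×10^6 cells/mL) on day 0. Drug was purified by preparative HPLC, dissolved in sterile 0.85% saline and given ip within 15 min, on days 1, 5 and 9. Ten mice per dose, with ten untreated controls. Weights on days 1, 5 and 9. Value is the mean body-weight change of treated minus control, in grams.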

Data set [2] deals with Mus musculus. Nature of the data set: Toxicity in mouse L1210 cells allografted CDF1 mouse assessed as change in body weight between day 1 and day 9 at 10 mg/kg, ip dosed on days 1, 5 and 9. It is filed as organism-based. The arrangement: dose 10 mg/kg, route intraperitoneal. As to conditions: in vivo. Summed up: as §1
Data set [3] has as its system L1210. Nature of the data set: Antitumor activity against mouse L1210 cells allografted in CDF1 mouse assessed as increase in life span at 40 mg/kg, ip relative to control. The note with it: route intraperitoneal. It counts as functional. The gist of the method: (§2)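 Female CDF1 mice, 11-12 weeks old, inoculated ip on day 0 with 0.1 mL L1210 suspension (1.43×10^6 cells/mL). Drug purified by preparative HPLC, dissolved in sterile 0.85% saline, injected ip within 15 min on days 1, 5 and 9. Ten mice per dose; ten untreated controls. Read-out: % increase in mean life span over controls; ≥25% counted as active; test run in duplicate.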

In data set [4] the test system is Mus musculus. Nature of the data set: Toxicity in mouse L1210 cells allografted CDF1 mouse assessed as change in body weight between day 1 and day 5 at 5 mg/kg, ip dosed on days 1 and 5. The note with it: in vivo. It counts as organism-based. Details: dose 5 mg/kg, route intraperitoneal. Summed up: as §1
Data set [5] deals with L1210. The data set is described as follows: Antitumor activity against mouse L1210 cells allografted in CDF1 mouse assessed as increase in life span at 5 mg/kg, ip relative to control. As to conditions: route intraperitoneal. It is filed as functional. Summed up: as §2
For data set [6], the system named is Mus musculus. The data set is described as follows: Toxicity in mouse L1210 cells allografted CDF1 mouse assessed as change in body weight between day 1 and day 9 at 60 mg/kg, ip dosed on days 1, 5 and 9. It is filed as organism-based. The arrangement: dose 60 mg/kg, route intraperitoneal. As to conditions: in vivo. Summed up: as §1
The nature of data set [7]: Stability of the compound in water assessed as compound remaining at 2.6 mg/ml at 37 degC after 7 hrs by UV-HPLC analysis. It is filed as physicochemical. The note with it: read-out: Stability.
Data set [8] in a line: Half life in water at 2.6 mg/ml at 37 degC by UV-HPLC analysis. It counts as physicochemical.
The nature of data set [9]: Half life in water at 2.6 mg/ml at 25 degC by UV-HPLC analysis. It counts as physicochemical.
Data set [10] in a line: Stability of the compound in water assessed as compound remaining at 2.6 mg/ml at 25 degC after 24 hrs by UV-HPLC analysis. It is filed as physicochemical. As to conditions: read-out: Stability.
Data set [11] is described as follows: Stability of the compound in water assessed as compound remaining at 2.6 mg/ml at 37 degC after 4 hrs by UV-HPLC analysis. It counts as physicochemical. As to conditions: read-out: Stability.
The subject of data set [12] is Mus musculus. Nature of the data set: Toxicity in mouse L1210 cells allografted CDF1 mouse assessed as change in body weight between day 1 and day 9 at 5 mg/kg, ip dosed on days 1, 5 and 9. It counts as organism-based. The arrangement: dose 5 mg/kg, route intraperitoneal. The note with it: in vivo. Summed up: as §1
Data set [13] has as its system Mus musculus. The data set is described as follows: Toxicity in mouse L1210 cells allografted CDF1 mouse assessed as change in body weight between day 1 and day 5 at 20 mg/kg, ip dosed on days 1 and 5. It is filed as organism-based. Details: dose 20 mg/kg, route intraperitoneal. As to conditions: in vivo. Summed up: as §1
Data set [14] concerns L1210. Nature of the data set: Antitumor activity against mouse L1210 cells allografted in CDF1 mouse assessed as increase in life span at 60 mg/kg, ip relative to control. It is filed as functional. As to conditions: route intraperitoneal. The gist of the method:
as §2

The subject of data set [15] is Mus musculus. The data set is described as follows: Toxicity in mouse L1210 cells allografted CDF1 mouse assessed as change in body weight between day 1 and day 5 at 40 mg/kg, ip dosed on days 1 and 5. As to conditions: in vivo. It counts as organism-based. Details: dose 40 mg/kg, route intraperitoneal. The gist of the method: as §1
The test system of data set [16] is Mus musculus. The data set is described as follows: Toxicity in mouse L1210 cells allografted CDF1 mouse assessed as change in body weight between day 1 and day 5 at 60 mg/kg, ip dosed on days 1 and 5. It counts as organism-based. Details: dose 60 mg/kg, route intraperitoneal. As to conditions: in vivo. The gist of the method: as §1
The test system of data set [17] is Mus musculus. The data set is described as follows: Toxicity in mouse L1210 cells allografted CDF1 mouse assessed as change in body weight between day 1 and day 9 at 40 mg/kg, ip dosed on days 1, 5 and 9. It is filed as organism-based. The arrangement: dose 40 mg/kg, route intraperitoneal. The note with it: in vivo. Summed up: as §1
In data set [18] the test system is L1210. Nature of the data set: Antitumor activity against mouse L1210 cells allografted in CDF1 mouse assessed as increase in life span at 10 mg/kg, ip relative to control. It is filed as functional. The note with it: route intraperitoneal. The gist of the method: as §2
Data set [19] has as its system Mus musculus. The data set is described as follows: Toxicity in mouse L1210 cells allografted CDF1 mouse assessed as change in body weight between day 1 and day 9 at 20 mg/kg, ip dosed on days 1, 5 and 9. It is filed as organism-based. Details: dose 20 mg/kg, route intraperitoneal. The note with it: in vivo. Summed up:
as §1

The test system of data set [20] is L1210. The data set is described as follows: Antitumor activity against mouse L1210 cells allografted in CDF1 mouse assessed as increase in life span at 20 mg/kg, ip relative to control. As to conditions: route intraperitoneal. It is filed as functional. Summed up: as §2
Data set [21] deals with Mus musculus. The data set is described as follows: Toxicity in mouse L1210 cells allografted CDF1 mouse assessed as mortality at 5 to 60 mg/kg, ip. It counts as organism-based. Details: dose 5-60 mg/kg, route intraperitoneal. As to conditions: in vivo. Summed up: (§3)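 L1210 ip implant (1.43×10^6 cells/mL, 0.1 mL) in female CDF1 mice, 11-12 weeks old. Freshly dissolved HPLC-purified drug in 0.85% saline given ip on days 1, 5 and 9; ten mice per dose. Toxicity scored as early death from acute toxicity, with body weights on days 1, 5 and 9 compared against untreated controls.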

Data set [22] relates to Mus musculus. The data set is described as follows: Toxicity in mouse L1210 cells allografted CDF1 mouse assessed as change in body weight between day 1 and day 5 at 2.5 mg/kg, ip dosed on days 1 and 5. It is filed as organism-based. Details: dose 2.5 mg/kg, route intraperitoneal. The note with it: in vivo. Summed up:
as §1

The test system of data set [23] is Mus musculus. The data set is described as follows: Toxicity in mouse L1210 cells allografted CDF1 mouse assessed as change in body weight between day 1 and day 9 at 2.5 mg/kg, ip dosed on days 1, 5 and 9. As to conditions: in vivo. It is filed as organism-based. Details: dose 2.5 mg/kg, route intraperitoneal. Summed up:
as §1

In data set [24] the test system is Mus musculus. Nature of the data set: Toxicity in mouse L1210 cells allografted CDF1 mouse assessed as mortality at 2.5 to 40 mg/kg, ip. It counts as organism-based. The arrangement: dose 2.5-40 mg/kg, route intraperitoneal. As to conditions: in vivo. The gist of the method: as §3
The next data set is described as follows: Half life in mice. The note with it: mouse, in vivo.
Data set [25] relates to L1210. Nature of the data set: Antitumor activity against mouse L1210 cells allografted in CDF1 mouse assessed as increase in life span at 2.5 mg/kg, ip relative to control. It counts as functional. As to conditions: route intraperitoneal. The gist of the method: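 Female CDF1 mice, 11-12 weeks old, given 0.1 mL ip of L1210 cells at 1.43×10^6 cells/mL on day 0. Drug purified by preparative HPLC, dissolved in sterile 0.85% saline and injected ip within 15 min, on days 1, 5 and 9. Ten mice per dose, ten untreated controls. % ILS is the increase in mean life span over controls; ≥25% counted as active.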

Bounds are passed on as bounds.

The ILS is the gain in survival time of treated over control animals, in per cent. What is called half-life is how long it takes for the measured level to halve. A higher half-life goes with slow decline.

For the compound `N=C(NC=O)NC(=O)N[C@@H]1O[C@H](CO)[C@@H](O)[C@H]1O`, the Activity in the data set on Mus musculus [1] is given as -1.6 g; with Mus musculus [2], -3.4 g; in the data set with Mus musculus [4], -1.2 g; in the data set on Mus musculus [6] it was -4.3 g; in the data set on Mus musculus [12], -2.6 g; in the data set with Mus musculus [13] it was -1.9 g. In addition, the Activity in the data set on Mus musculus [15] is listed as -0.8 g; in the data set on Mus musculus [16] it was -1.9 g; with Mus musculus [17] it was -4.7 g; in the data set with Mus musculus [19], -3.8 g; with Mus musculus [21], “Non-toxic”. Besides, the ILS at 40 mg/kg in the data set with L1210 [3] is 85%. Moreover, the ILS at 5 mg/kg with L1210 [5] was determined as 17%. For the same compound, the remaining at 7 h, 2.6 mg/ml in data set [7] came out at 25%. Also, the values for the half-life at 2.6 mg/ml in [8] and in data set [9] were 2 h and 9 h, respectively. In [10], the remaining at 24 h, 2.6 mg/ml came to 24%. Also, the remaining at 4 h, 2.6 mg/ml in data set [11] stood at 31%. Besides, the increase in lifespan (ILS) at 60 mg/kg in the data set on L1210 [14] is 93%. In addition, in the data set on L1210 [18], the increase in life span (ILS) at 10 mg/kg is 33%. Also, the increase in life span (ILS) at 20 mg/kg in the data set on L1210 [20] turned out to be 56%.
With `Nc1ncn([C@@H]2O[C@H](CO)[C@@H](O)[C@H]2O)c(=O)n1` [AZACITIDINE], the Activity in the data set with Mus musculus [1] is listed as -1.8 g; with Mus musculus [2], -4.5 g; in the data set on Mus musculus [4], -1 g; with Mus musculus [12], -2.9 g; in the data set on Mus musculus [13], -1.6 g; in the data set on Mus musculus [22] it was -1.5 g. Besides, the Activity is -2.3 g in the data set on Mus musculus [15]; -6.5 g in the data set on Mus musculus [17]; -5.7 g in the data set on Mus musculus [23]; “Non-toxic” with Mus musculus [24]; -5.1 g in the data set with Mus musculus [19]. Moreover, the ILS at 40 mg/kg with L1210 [3] is 84%. Further, the ILS at 5 mg/kg in the data set with L1210 [5] is 63%. In addition, in the data set with L1210 [18], the ILS at 10 mg/kg was determined as 86%. In addition, in the data set “Half life in mice”, the half-life was < 6 h. Besides, in the data set with L1210 [20], the increase in lifespan (ILS) at 20 mg/kg came to 130%. In addition, the increase in lifespan (ILS) at 2.5 mg/kg in the data set on L1210 [25] was 33%.

(Values after ChEMBL document CHEMBL3244387, “Isolation, characterization, and properties of a labile hydrolysis product of the antitumor nucleoside, 5-azacytidine” (J Med Chem, 1978).)
